Experimental data reported in ChEMBL document CHEMBL3124871, “Synthesis and pharmacological characterization of 1-benzyl-4-aminoindole-based thyroid hormone receptor β agonists” (Bioorg Med Chem, 2014).

Tests used:
[1] = target: T1, Thyroid hormone receptor beta (Homo sapiens, UniProt P10828); test: Displacement of [125I]-Triiodothyronine from human recombinant TRbeta1 ligand binding domain after 2 to 3 hrs by beta counting
T1 sequence (P10828 whole entry): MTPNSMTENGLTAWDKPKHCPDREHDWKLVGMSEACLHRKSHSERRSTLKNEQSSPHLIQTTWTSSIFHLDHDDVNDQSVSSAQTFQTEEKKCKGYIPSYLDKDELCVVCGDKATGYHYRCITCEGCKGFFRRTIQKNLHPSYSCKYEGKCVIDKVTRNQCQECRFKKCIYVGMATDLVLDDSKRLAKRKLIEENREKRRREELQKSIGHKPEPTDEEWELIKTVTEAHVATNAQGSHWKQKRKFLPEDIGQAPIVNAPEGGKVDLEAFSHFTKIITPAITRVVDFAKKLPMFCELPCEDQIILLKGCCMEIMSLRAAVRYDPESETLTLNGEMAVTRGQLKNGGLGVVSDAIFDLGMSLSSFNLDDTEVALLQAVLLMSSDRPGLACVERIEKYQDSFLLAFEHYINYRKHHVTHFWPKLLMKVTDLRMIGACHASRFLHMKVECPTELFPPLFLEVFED

[2] = target: T2, Thyroid hormone receptor alpha (Homo sapiens, UniProt P10827); test: Agonist activity at human recombinant TRalpha1 transfected in CV-1 cells after 8 to 10 hrs by alkaline phosphatase reporter gene assay; assay type: cell-based
T2 sequence (P10827 whole entry): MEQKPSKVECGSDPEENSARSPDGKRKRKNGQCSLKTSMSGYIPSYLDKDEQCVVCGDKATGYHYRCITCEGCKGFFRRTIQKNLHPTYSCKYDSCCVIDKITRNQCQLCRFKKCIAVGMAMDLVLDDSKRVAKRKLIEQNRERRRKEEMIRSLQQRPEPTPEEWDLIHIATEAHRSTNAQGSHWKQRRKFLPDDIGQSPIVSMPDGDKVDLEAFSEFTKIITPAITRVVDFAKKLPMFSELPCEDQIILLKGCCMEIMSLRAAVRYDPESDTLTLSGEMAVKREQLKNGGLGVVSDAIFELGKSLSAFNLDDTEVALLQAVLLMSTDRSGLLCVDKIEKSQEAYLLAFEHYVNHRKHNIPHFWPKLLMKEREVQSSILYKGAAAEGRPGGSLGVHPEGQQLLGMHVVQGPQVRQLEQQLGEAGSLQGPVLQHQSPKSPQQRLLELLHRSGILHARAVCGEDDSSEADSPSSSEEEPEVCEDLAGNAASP

[3] = system: CV-1; test: Selectivity ratio of EC50 for human recombinant transfected in CV-1 cells to EC50 for human recombinant TRbeta1 transfected in CV-1 cells; assay type: cell-based
Method in brief: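 CV-1 monkey kidney cells grown in DMEM with 10% FBS for 24 h at 37 °C and 5% CO2. Transfected (FuGENE) with hTRα1 or hTRβ1 plus a SEAP reporter for 24 h, then exposed to T3 or test compound for 8-10 h. SEAP was read as A405 of p-nitrophenol (pH 9.8, 30 min, RT). EC50 was set against T3 max = 100%; mean of four experiments; α/β ratio of EC50s.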

[4] = target: T2, Thyroid hormone receptor alpha; test: Displacement of [125I]-Triiodothyronine from human recombinant TRalpha1 ligand binding domain after 2 to 3 hrs by beta counting
[5] = target: T1, Thyroid hormone receptor beta; test: Agonist activity at human recombinant TRbeta1 transfected in CV-1 cells after 8 to 10 hrs by alkaline phosphatase reporter gene assay; assay type: cell-based
[6] = system: HepG2; test: Selectivity ratio of EC50 for human recombinant transfected in human HepG2 cells to EC50 for human recombinant TRbeta1 transfected in human HepG2; assay type: cell-based
[7] = target: T1, Thyroid hormone receptor beta; test: Agonist activity at human recombinant TRbeta1 transfected in human HepG2 cells after 8 to 10 hrs by alkaline phosphatase reporter gene assay; assay type: cell-based
[8] = system: Rattus norvegicus; test: Toxicity in cholesterol-fed Sprague-Dawley rat assessed as TSH level at 50 ug/kg/day, po qd for 1 week measured 3 to 6 hrs post last dose (reference value: 3.0 +/- 1.0 uIU/ml); assay type: organism-based; conditions: in vivo, 0.05 mg/kg
[9] = system: Rattus norvegicus; test: Reduction in plasma free cholesterol in cholesterol-fed Sprague-Dawley rat at 50 ug/kg/day, po qd for 1 week measured 3 to 6 hrs post last dose (reference value: 36 +/- 9 mg/dl); assay type: functional
[10] = system: Rattus norvegicus; test: Reduction in plasma triglyceride level in cholesterol-fed Sprague-Dawley rat at 50 ug/kg/day, po qd for 1 week measured 3 to 6 hrs post last dose (reference value: 62 +/- 25 mg/dl); assay type: functional
[11] = system: Rattus norvegicus; test: Reduction in plasma LDL-cholesterol in cholesterol-fed Sprague-Dawley rat at 50 ug/kg/day, po qd for 1 week measured 3 to 6 hrs post last dose (reference value: 51 +/- 15 mg/dl); assay type: functional
[12] = system: Rattus norvegicus; test: Reduction in plasma HDL-cholesterol in cholesterol-fed Sprague-Dawley rat at 50 ug/kg/day, po qd for 1 week measured 3 to 6 hrs post last dose (reference value: 22 +/- 6 mg/dl); assay type: functional
[13] = system: Rattus norvegicus; test: Toxicity in cholesterol-fed Sprague-Dawley rat assessed as total T4 level at 50 ug/kg/day, po qd for 1 week measured 3 to 6 hrs post last dose (reference value: 3.8 +/- 0.9 ug/dl); assay type: organism-based; conditions: in vivo, 0.05 mg/kg
[14] = system: Rattus norvegicus; test: Toxicity in cholesterol-fed Sprague-Dawley rat assessed as heart rate at 50 ug/kg/day, po qd for 1 week measured 3 to 6 hrs post last dose (reference value: 383.0 +/- 26.7 bpm); assay type: organism-based; conditions: in vivo, 0.05 mg/kg
[15] = system: Rattus norvegicus; test: Toxicity in cholesterol-fed Sprague-Dawley rat assessed as heart weight at 50 ug/kg/day, po qd for 1 week measured 3 to 6 hrs post last dose (reference value: 1.14 +/- 0.12 g); assay type: organism-based; conditions: in vivo, 0.05 mg/kg
[16] = system: Rattus norvegicus; test: Toxicity in cholesterol-fed Sprague-Dawley rat assessed as TSH level at 50 ug/kg/day, po qd for 1 week measured 3 to 6 hrs post last dose (reference value: 62 +/- 7 ng/dl); assay type: organism-based; conditions: in vivo, 0.05 mg/kg
[17] = system: Rattus norvegicus; test: Reduction in plasma total cholesterol in cholesterol-fed Sprague-Dawley rat at 50 ug/kg/day, po qd for 1 week measured 3 to 6 hrs post last dose (reference value: 190 +/- 49 mg/dl); assay type: functional
[18] = species: Homo sapiens; test: Reduction in cholesterol level in coronary heart disease patient with hyperlipidemia relative to placebo-control; assay type: functional; parameters: scale not given: the % may be the effect or the level left
[19] = species: Homo sapiens; test: Reduction in triglyceride level in coronary heart disease patient with hyperlipidemia relative to placebo-control; assay type: functional; parameters: scale not given: the % may be the effect or the level left

Structure (SMILES)	IC50 [1] [nM]	EC50 [2] [nM]	Ratio EC50 [3]	IC50 [4] [µM]	EC50 [5] [nM]	other results
Cc1c(CCC(=O)O)c2ccccc2n1Cc1ccc(O)c(C(C)C)c1	760	39	1	1.3	37	
Cc1cc2c(NC(=O)C(=O)O)cccc2n1Cc1ccc(O)c(C(C)C)c1			2.2		590	Ratio EC50 [6]: 1.5; EC50 [7]: 110 nM
CC(C)c1cc(Cn2ccc3c(NC(=O)C(=O)O)cccc32)ccc1O			2.7		1900	Ratio EC50 [6]: 2.2; EC50 [7]: 550 nM
Cc1c(CCCCC(=O)O)c2ccccc2n1Cc1ccc(O)c(C(C)C)c1	1400	100	1.6	> 10	62	
N[C@@H](Cc1cc(I)c(Oc2ccc(O)c(I)c2)c(I)c1)C(=O)O [LIOTHYRONINE]						Activity [8]: 0.1 uIU/ml; Activity [9]: 22 mg/dL; Activity [10]: 61 mg/dL; Activity [11]: 28 mg/dL; Activity [12]: 22 mg/dL; Activity [13]: 0.9 µg/dL; Activity [14]: 430 bpm; Activity [15]: 1.25 g; Activity [16]: 31 ng/dL; Activity [17]: 123 mg/dL
N[C@H](Cc1cc(I)c(Oc2cc(I)c(O)c(I)c2)c(I)c1)C(=O)[O-].O.[Na+] [DEXTROTHYROXINE SODIUM]						Activity [18]: 12%; Activity [19]: 15%
Cc1c(C(=O)NCC(=O)O)c2ccccc2n1Cc1ccc(O)c(C(C)C)c1	1100			> 10		
Cc1c(CCCC(=O)O)c2ccccc2n1Cc1ccc(O)c(C(C)C)c1	290	180	4.8	3.4	37	
